Source: ChEMBL document CHEMBL1154310, “Stereoselective synthesis and antimicrobial activity of benzofuran-based (1E)-1-(piperidin-1-yl)-N2-arylamidrazones” (2009)
Values after ≈ are worked out from the molar mass of the structure shown. Active and inactive are the calls of the source. The rule behind the calls is not given here.

tested on: Pseudomonas aeruginosa; experiment: Ratio of compound to amoxicilline activity against Pseudomonas aeruginosa at 5 mg/ml after 24 to 48 hrs by agar diffusion technique; format: functional; conditions: not given

Point of comparison: `CC1(C)S[C@@H]2[C@H](NC(=O)[C@H](N)c3ccc(O)cc3)C(=O)N2[C@H]1C(=O)O` [AMOXICILLIN], Ratio 1. Against it:
- CC(=N\NC(=O)c1oc2ccccc2c1C)/C(Cl)=N/Nc1ccccc1 — lower, 0
- Cc1c(C(=O)N/N=C(/C=C/c2ccccc2)C(=N/Nc2ccccc2)\N2CCCCC2)oc2ccccc12 — lower, 0

tested on: Pseudomonas aeruginosa; experiment: Antibacterial activity against Pseudomonas aeruginosa at 5 mg/ml after 24 to 48 hrs by agar diffusion technique; format: functional; conditions: read-out: IZ
Outline: (§1)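 Hole-plate diffusion on nutrient agar (pH 6.2) seeded with clinical bacterial isolates. 1 cm wells were filled with 100 of a 5 mg/ml DMSO solution, with DMSO-only control wells and amoxicilline as the reference. Plates were held at 4 °C for 1 h, then incubated at 37 °C. Inhibition zone diameter was read after 24–48 h.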

Compound `CC1(C)S[C@@H]2[C@H](NC(=O)[C@H](N)c3ccc(O)cc3)C(=O)N2[C@H]1C(=O)O` [AMOXICILLIN] has a zone of inhibition at 5000 µg/mL of 20 mm.

tested on: Syncephalastrum racemosum; experiment: Ratio of compound to grisofulvin activity against Syncephalastrum racemosum at 5 mg/ml after 24 to 48 hrs by agar diffusion technique; format: functional; conditions: not given

Point of comparison: `Cc1c(C(=O)N/N=C(/C=C/c2ccccc2)C(=N/Nc2ccccc2)\N2CCCCC2)oc2ccccc12`, Ratio 1. Against it:
- CC(=N\NC(=O)c1oc2ccccc2c1C)/C(Cl)=N/Nc1ccccc1 — lower, 0
- CC1(C)S[C@@H]2[C@H](NC(=O)[C@H](N)c3ccc(O)cc3)C(=O)N2[C@H]1C(=O)O [AMOXICILLIN] — the same, 1

tested on: Candida albicans; experiment: Antifungal activity against Candida albicans at 5 mg/ml after 24 to 48 hrs by agar diffusion technique; format: functional; conditions: read-out: IZ
Outline: (§2)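 Clinical fungal or yeast isolates were seeded on malt extract agar (pH 5.4). 1 cm holes received 100 of test solution at 5 mg/ml in DMSO, with DMSO control holes and griseofulvin as the standard. Plates sat 1 h at 4 °C, then were incubated at 28 °C. Zone diameters were measured at 24–48 h.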

Point of comparison: `Cc1c(C(=O)N/N=C(/C=C/c2ccccc2)C(=N/Nc2ccccc2)\N2CCCCC2)oc2ccccc12`, zone of inhibition at 5000 µg/mL 15 mm. Against it:
- CC(=N\NC(=O)c1oc2ccccc2c1C)/C(Cl)=N/Nc1ccccc1 — lower, 6 mm
- CC1(C)S[C@@H]2[C@H](NC(=O)[C@H](N)c3ccc(O)cc3)C(=O)N2[C@H]1C(=O)O [AMOXICILLIN] — lower, 10 mm

tested on: Escherichia coli; experiment: Antibacterial activity against Escherichia coli at 5 mg/ml after 24 to 48 hrs by agar diffusion technique; format: functional; conditions: read-out: IZ; outline: as §1

Point of comparison: `CC1(C)S[C@@H]2[C@H](NC(=O)[C@H](N)c3ccc(O)cc3)C(=O)N2[C@H]1C(=O)O` [AMOXICILLIN], zone of inhibition at 5000 µg/mL 28 mm. Against it:
- Cc1c(C(=O)N/N=C(/C=C/c2ccccc2)C(=N/Nc2ccccc2)\N2CCCCC2)oc2ccccc12 — lower, 14 mm

tested on: Syncephalastrum racemosum; experiment: Antifungal activity against Syncephalastrum racemosum at 5 mg/ml after 24 to 48 hrs by agar diffusion technique; format: functional; conditions: read-out: IZ; outline: as §2

Point of comparison: `CC1(C)S[C@@H]2[C@H](NC(=O)[C@H](N)c3ccc(O)cc3)C(=O)N2[C@H]1C(=O)O` [AMOXICILLIN], zone of inhibition at 5000 µg/mL 19 mm. Against it:
- Cc1c(C(=O)N/N=C(/C=C/c2ccccc2)C(=N/Nc2ccccc2)\N2CCCCC2)oc2ccccc12 — the same, 19 mm

tested on: Candida albicans; experiment: Ratio of compound to grisofulvin activity against Candida albicans at 5 mg/ml after 24 to 48 hrs by agar diffusion technique; format: functional; conditions: not given

Point of comparison: `Cc1c(C(=O)N/N=C(/C=C/c2ccccc2)C(=N/Nc2ccccc2)\N2CCCCC2)oc2ccccc12`, Ratio 1.5. Against it:
- CC(=N\NC(=O)c1oc2ccccc2c1C)/C(Cl)=N/Nc1ccccc1 — lower, 0.6
- CC1(C)S[C@@H]2[C@H](NC(=O)[C@H](N)c3ccc(O)cc3)C(=O)N2[C@H]1C(=O)O [AMOXICILLIN] — lower, 1

tested on: Bacillus subtilis; experiment: Ratio of compound to amoxicilline activity against Bacillus subtilis at 5 mg/ml after 24 to 48 hrs by agar diffusion technique; format: functional; conditions: not given

Point of comparison: `CC1(C)S[C@@H]2[C@H](NC(=O)[C@H](N)c3ccc(O)cc3)C(=O)N2[C@H]1C(=O)O` [AMOXICILLIN], Ratio 1. Against it:
- CC(=N\NC(=O)c1oc2ccccc2c1C)/C(Cl)=N/Nc1ccccc1 — lower, 0
- Cc1c(C(=O)N/N=C(/C=C/c2ccccc2)C(=N/Nc2ccccc2)\N2CCCCC2)oc2ccccc12 — lower, 0.63

tested on: Aspergillus fumigatus; experiment: Ratio of compound to grisofulvin activity against Aspergillus fumigatus at 5 mg/ml after 24 to 48 hrs by agar diffusion technique; format: functional; conditions: not given

Point of comparison: `CC(=N\NC(=O)c1oc2ccccc2c1C)/C(Cl)=N/Nc1ccccc1`, Ratio 0. Against it:
- Cc1c(C(=O)N/N=C(/C=C/c2ccccc2)C(=N/Nc2ccccc2)\N2CCCCC2)oc2ccccc12 — higher, 0.84
- CC1(C)S[C@@H]2[C@H](NC(=O)[C@H](N)c3ccc(O)cc3)C(=O)N2[C@H]1C(=O)O [AMOXICILLIN] — higher, 1

tested on: Candida albicans; experiment: Antifungal activity against Candida albicans after 24 to 48 hrs by serial dilution technique; format: functional; conditions: not given
Outline: (§3)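 MIC by serial dilution: DMSO solutions started at a maximum of 500 and were diluted twofold in succession. Each dilution was inoculated with the test organism, and inhibition zones were measured by agar diffusion.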

`COC1=CC(=O)C[C@@H](C)[C@]12Oc1c(Cl)c(OC)cc(OC)c1C2=O` [GRISEOFULVIN] showed an MIC of 75 mg/L (≈ 213 µM).

tested on: Staphylococcus aureus; experiment: Antibacterial activity against Staphylococcus aureus at 5 mg/ml after 24 to 48 hrs by agar diffusion technique; format: functional; conditions: read-out: IZ; outline: as §1

Point of comparison: `Cc1c(C(=O)N/N=C(/C=C/c2ccccc2)C(=N/Nc2ccccc2)\N2CCCCC2)oc2ccccc12`, zone of inhibition at 5000 µg/mL 16 mm. Against it:
- CC1(C)S[C@@H]2[C@H](NC(=O)[C@H](N)c3ccc(O)cc3)C(=O)N2[C@H]1C(=O)O [AMOXICILLIN] — higher, 30 mm

tested on: Aspergillus fumigatus; experiment: Antifungal activity against Aspergillus fumigatus at 5 mg/ml after 24 to 48 hrs by agar diffusion technique; format: functional; conditions: read-out: IZ; outline: as §2

Point of comparison: `Cc1c(C(=O)N/N=C(/C=C/c2ccccc2)C(=N/Nc2ccccc2)\N2CCCCC2)oc2ccccc12`, zone of inhibition at 5000 µg/mL 21 mm. Against it:
- CC1(C)S[C@@H]2[C@H](NC(=O)[C@H](N)c3ccc(O)cc3)C(=O)N2[C@H]1C(=O)O [AMOXICILLIN] — higher, 25 mm

tested on: Staphylococcus aureus; experiment: Ratio of compound to amoxicilline activity against Staphylococcus aureus at 5 mg/ml after 24 to 48 hrs by agar diffusion technique; format: functional; conditions: not given

Point of comparison: `CC1(C)S[C@@H]2[C@H](NC(=O)[C@H](N)c3ccc(O)cc3)C(=O)N2[C@H]1C(=O)O` [AMOXICILLIN], Ratio 1. Against it:
- CC(=N\NC(=O)c1oc2ccccc2c1C)/C(Cl)=N/Nc1ccccc1 — lower, 0
- Cc1c(C(=O)N/N=C(/C=C/c2ccccc2)C(=N/Nc2ccccc2)\N2CCCCC2)oc2ccccc12 — lower, 0.53

tested on: Staphylococcus aureus; experiment: Antibacterial activity against Staphylococcus aureus after 24 to 48 hrs by serial dilution technique; format: functional; conditions: not given; outline: as §3

Work on `CC1(C)S[C@@H]2[C@H](NC(=O)[C@H](N)c3ccc(O)cc3)C(=O)N2[C@H]1C(=O)O` [AMOXICILLIN] yielded an MIC of 50 mg/L (≈ 137 µM).

tested on: Escherichia coli; experiment: Ratio of compound to amoxicilline activity against Escherichia coli at 5 mg/ml after 24 to 48 hrs by agar diffusion technique; format: functional; conditions: not given

Point of comparison: `CC1(C)S[C@@H]2[C@H](NC(=O)[C@H](N)c3ccc(O)cc3)C(=O)N2[C@H]1C(=O)O` [AMOXICILLIN], Ratio 1. Against it:
- CC(=N\NC(=O)c1oc2ccccc2c1C)/C(Cl)=N/Nc1ccccc1 — lower, 0
- Cc1c(C(=O)N/N=C(/C=C/c2ccccc2)C(=N/Nc2ccccc2)\N2CCCCC2)oc2ccccc12 — lower, 0.5

tested on: Geotrichum candidum; experiment: Ratio of compound to grisofulvin activity against Geotrichum candidum at 5 mg/ml after 24 to 48 hrs by agar diffusion technique; format: functional; conditions: not given

Point of comparison: `Cc1c(C(=O)N/N=C(/C=C/c2ccccc2)C(=N/Nc2ccccc2)\N2CCCCC2)oc2ccccc12`, Ratio 0. Against it:
- CC(=N\NC(=O)c1oc2ccccc2c1C)/C(Cl)=N/Nc1ccccc1 — the same, 0
- CC1(C)S[C@@H]2[C@H](NC(=O)[C@H](N)c3ccc(O)cc3)C(=O)N2[C@H]1C(=O)O [AMOXICILLIN] — higher, 1

tested on: Aspergillus fumigatus; experiment: Antifungal activity against Aspergillus fumigatus after 24 to 48 hrs by serial dilution technique; format: functional; conditions: not given; outline: as §3

With `COC1=CC(=O)C[C@@H](C)[C@]12Oc1c(Cl)c(OC)cc(OC)c1C2=O` [GRISEOFULVIN] the MIC was 50 mg/L (≈ 142 µM).

tested on: Bacillus subtilis; experiment: Antibacterial activity against Bacillus subtilis at 5 mg/ml after 24 to 48 hrs by agar diffusion technique; format: functional; conditions: read-out: IZ; outline: as §1

Point of comparison: `CC1(C)S[C@@H]2[C@H](NC(=O)[C@H](N)c3ccc(O)cc3)C(=O)N2[C@H]1C(=O)O` [AMOXICILLIN], zone of inhibition at 5000 µg/mL 24 mm. Against it:
- Cc1c(C(=O)N/N=C(/C=C/c2ccccc2)C(=N/Nc2ccccc2)\N2CCCCC2)oc2ccccc12 — lower, 15 mm

tested on: Geotrichum candidum; experiment: Antifungal activity against Geotrichum candidum at 5 mg/ml after 24 to 48 hrs by agar diffusion technique; format: functional; conditions: read-out: IZ; outline: as §2

`CC1(C)S[C@@H]2[C@H](NC(=O)[C@H](N)c3ccc(O)cc3)C(=O)N2[C@H]1C(=O)O` [AMOXICILLIN] showed a zone of inhibition at 5000 µg/mL of 10 mm.

tested on: Candida albicans; experiment: Antifungal activity against Candida albicans assessed as occurrence of cellular aggregation by microscopy; format: functional, organism-based; conditions: not given
Outline: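 Agar cultures exposed to 100 of compound were examined directly by phase-contrast or bright-field microscopy with video-camera image analysis, at ×400 for multicellular and ×1000 for unicellular fungi.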

For `COC1=CC(=O)C[C@@H](C)[C@]12Oc1c(Cl)c(OC)cc(OC)c1C2=O` [GRISEOFULVIN], the Activity was “Active”.
